Data as given in ChEMBL document CHEMBL3045116, “Synthesis and biological evaluation of 2-(5-substituted-1-((diethylamino)methyl)-2-oxoindolin-3-ylidene)-N-substituted-hydrazinecarbothioamides” (Med Chem Res, 2013).
pEC50, pIC50: −log10 of the molar value.

Key:
[1] = test system: Feline infectious peritonitis virus; assay: Antiviral activity against Feline Infectious peritonitis virus infected cat CRFK cells assessed as reduction of virus-induced cytopathic effect after 3 days by colorimetric formazan-based MTS assay; type: functional, organism-based; settings: Alphacoronavirus 1, CRFK, 72 h
Outline: (§1)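 Confluent cell monolayers were infected with 100 CCID50 of virus, and serial dilutions of compound were added at the time of infection.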

Influenza A virus H3N2 = assay: Antiviral activity against Influenza A virus H3N2 infected MDCK cells assessed as reduction of virus-induced cytopathic effect after 3 days by colorimetric formazan-based MTS assay; type: functional, organism-based; settings: 72 h; outline: as §1
[2] = test system: Vesicular stomatitis virus; assay: Antiviral activity against Vesicular stomatitis virus infected human HEL cells assessed as reduction of virus-induced cytopathic effect after 3 days by colorimetric formazan-based MTS assay; type: functional, organism-based; settings: 72 h; outline: as §1
Respirovirus muris = assay: Antiviral activity against Sendai virus infected African green monkey Vero cells assessed as reduction of virus-induced cytopathic effect after 3 days by colorimetric formazan-based MTS assay; type: functional, organism-based; settings: 72 h
[3] = Cytotoxicity against Chlorocebus aethiops (African green monkey) Vero cells assessed as change in cellular morphology; type: cell-based; settings: chlorocebus sabaeus
Candida albicans = assay: Antifungal activity against Candida albicans assessed as growth inhibition at 50 ug/ml by cup-plate method (reference value: 8 to 10 mm); type: functional; settings: read-out: DIZ
Human alphaherpesvirus 1 [4] = assay: Antiviral activity against Human herpesvirus 1 strain KOS infected human HEL cells assessed as reduction of virus-induced cytopathic effect after 3 days by colorimetric formazan-based MTS assay; type: functional, organism-based; settings: Human alphaherpesvirus 1, KOS, 72 h; outline: as §1
Human alphaherpesvirus 1 [5] = assay: Antiviral activity against acyclovir-resistant thymidine kinase negative Human herpesvirus 1 strain KOS infected human HEL cells assessed as reduction of virus-induced cytopathic effect after 3 days by colorimetric formazan-based MTS assay; type: functional, organism-based; settings: Human alphaherpesvirus 1, KOS, 72 h; outline: as §1
Vaccinia virus = assay: Antiviral activity against Vaccinia virus infected human HEL cells assessed as reduction of virus-induced cytopathic effect after 3 days by colorimetric formazan-based MTS assay; type: functional, organism-based; settings: Orthopoxvirus vaccinia, 72 h; outline: as §1
Proteus vulgaris = assay: Antibacterial activity against Proteus vulgaris assessed as growth inhibition at 50 ug/ml by cup-plate method (reference value: 8 to 10 mm); type: functional; settings: read-out: DIZ
Coxsackievirus B4 [6] = assay: Antiviral activity against Human coxsackievirus B4 infected human HeLa cells assessed as reduction of virus-induced cytopathic effect after 3 days by colorimetric formazan-based MTS assay; type: functional, organism-based; settings: Enterovirus B, 72 h; outline: as §1
Aspergillus niger = assay: Antifungal activity against Aspergillus niger assessed as growth inhibition at 50 ug/ml by cup-plate method (reference value: 8 to 10 mm); type: functional; settings: read-out: DIZ
[7] = Cytotoxicity against Felis catus (cat) CRFK cells assessed as change in cellular morphology; type: cell-based; settings: crfk
Outline: (§2)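 Uninfected cells were exposed to compound in parallel with the antiviral cultures. The read-out is the minimum cytotoxic concentration that causes a microscopically detectable alteration of normal cell morphology.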

Escherichia coli = assay: Antibacterial activity against Escherichia coli assessed as growth inhibition at 50 ug/ml by cup-plate method (reference value: 8 to 10 mm); type: functional; settings: read-out: DIZ
[8] = test system: Respiratory syncytial virus; assay: Antiviral activity against Respiratory syncytial virus infected human HeLa cells assessed as reduction of virus-induced cytopathic effect after 3 days by colorimetric formazan-based MTS assay; type: functional, organism-based; settings: 72 h; outline: as §1
Human alphaherpesvirus 2 = assay: Antiviral activity against Human herpesvirus 2 strain G infected human HEL cells assessed as reduction of virus-induced cytopathic effect after 3 days by colorimetric formazan-based MTS assay; type: functional, organism-based; settings: Human alphaherpesvirus 2, strain G, 72 h; outline: as §1
[9] = Inhibition of beta lactamase assessed as increase in time taken for iodine decolorization relative to control; set-up: concentration or dose not given beside the values; settings: concentration not given here
L1210 = assay: Cytotoxicity against Mus musculus (mouse) L1210 cells assessed as growth inhibition after 48 hr by coulter counter analysis; type: functional, cell-based; settings: L1210, 48 h
Outline: (§3)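 Cells in growth medium were allowed to proliferate with variable compound amounts at 37 °C in a humidified CO2 atmosphere. Incubation ran 48 h for L1210, 72 h for CEM and 96 h for HeLa. Cells were then counted with a Coulter counter.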

Human respirovirus 3 = assay: Antiviral activity against Human parainfluenza virus 3 infected African green monkey Vero cells assessed as reduction of virus-induced cytopathic effect after 3 days by colorimetric formazan-based MTS assay; type: functional, organism-based; settings: Human respirovirus 3, Vero, 72 h
Outline: (§4)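 Cells grown to confluency in 96-well plates ([…], Vero for lines 9–10) were infected with 100 CCID50 of virus, and serial compound dilutions were added at infection. Plates were incubated at 37 °C for 3 days, until complete CPE appeared in untreated virus controls.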

[10] = test system: Vesicular stomatitis virus; assay: Antiviral activity against Vesicular stomatitis virus infected human HeLa cells assessed as reduction of virus-induced cytopathic effect after 3 days by colorimetric formazan-based MTS assay; type: functional, organism-based; settings: 72 h; outline: as §1
Influenza B virus = assay: Antiviral activity against Influenza B virus infected in MDCK cells assessed as reduction of virus-induced cytopathic effect after 3 days by colorimetric formazan-based MTS assay; type: functional, organism-based; settings: 72 h; outline: as §1
Bacillus subtilis = assay: Antibacterial activity against Bacillus subtilis assessed as growth inhibition at 50 ug/ml by cup-plate method (reference value: 8 to 10 mm); type: functional; settings: read-out: DIZ
[11] = test system: Mammalian orthoreovirus 1; assay: Antiviral activity against Mammalian orthoreovirus 1 infected African green monkey Vero cells assessed as reduction of virus-induced cytopathic effect after 3 days by colorimetric formazan-based MTS assay; type: functional, organism-based; settings: Mammalian orthoreovirus 1, Vero, 72 h; outline: as §4
[12] = Cytotoxicity against Homo sapiens (human) HEL cells assessed as change in cellular morphology; type: cell-based
Punta Toro virus = assay: Antiviral activity against Punta Toro virus infected in African green monkey Vero cells assessed as reduction of virus-induced cytopathic effect after 3 days by colorimetric formazan-based MTS assay; type: functional, organism-based; settings: 72 h; outline: as §1
Felid alphaherpesvirus 1 = assay: Antiviral activity against Felid herpesvirus 1 infected cat CRFK cells assessed as reduction of virus-induced cytopathic effect after 3 days by colorimetric formazan-based MTS assay; type: functional, organism-based; settings: Felid alphaherpesvirus 1, CRFK, 72 h; outline: as §4
MDCK = assay: (§5) Cytotoxicity against MDCK cells assessed as change in cellular morphology; type: cell-based, Canis lupus familiaris; settings: dog, mdck; outline: as §2
[13] = as §5; type: cell-based, Canis lupus familiaris; settings: dog, MDCK cells; outline: as §2
[14] = Inhibition of beta lactamase assessed as time for decolorization of iodine (reference value: 79.5 secs)
Salmonella typhi = assay: Antibacterial activity against Salmonella enterica subsp. enterica serovar Typhi assessed as growth inhibition at 50 ug/ml by cup-plate method (reference value: 8 to 10 mm); type: functional; settings: read-out: DIZ
Staphylococcus aureus = assay: Antibacterial activity against Staphylococcus aureus assessed as growth inhibition at 50 ug/ml by cup-plate method (reference value: 8 to 10 mm); type: functional; settings: read-out: DIZ
Coxsackievirus B4 [15] = assay: Antiviral activity against Human coxsackievirus B4 infected African green monkey Vero cells assessed as reduction of virus-induced cytopathic effect after 3 days by colorimetric formazan-based MTS assay; type: functional, organism-based; settings: Enterovirus B, 72 h; outline: as §1
Klebsiella pneumoniae = assay: Antibacterial activity against Klebsiella pneumoniae assessed as growth inhibition at 50 ug/ml by cup-plate method (reference value: 8 to 10 mm); type: functional; settings: read-out: DIZ
HeLa = assay: (§6) Cytotoxicity against Homo sapiens (human) HeLa cells assessed as change in cellular morphology; type: cell-based; settings: hela; outline: as §2
[16] = as §6; type: cell-based; settings: HeLa cells; outline: as §2
Influenza A virus = assay: Antiviral activity against Unidentified Influenza A virus (H1N1) infected MDCK cells assessed as reduction of virus-induced cytopathic effect after 3 days by colorimetric formazan-based MTS assay; type: functional, organism-based; settings: 72 h; outline: as §1
CCRF-CEM = assay: Cytotoxicity against Homo sapiens (human) CEM cells assessed as growth inhibition after 72 hr by coulter counter analysis; type: functional, cell-based; outline: as §3

| SMILES | pEC50 [1] | pEC50 (Influenza A virus H3N2) | pEC50 [2] | pEC50 (Respirovirus muris) | MCC [3] | zone of inhibition at 50 µg/mL (Candida albicans) | pEC50 (Human alphaherpesvirus 1 [4]) | pEC50 (Human alphaherpesvirus 1 [5]) | pEC50 (Vaccinia virus) | zone of inhibition at 50 µg/mL (Proteus vulgaris) | pEC50 (Coxsackievirus B4 [6]) | zone of inhibition at 50 µg/mL (Aspergillus niger) | CC50 [7] | zone of inhibition at 50 µg/mL (Escherichia coli) | pEC50 [8] | pEC50 (Human alphaherpesvirus 2) | inhibition [9] | pIC50 (L1210) | pEC50 (Human respirovirus 3) | pEC50 [10] | further results |
| --- | --- | --- | --- | --- | --- | --- | --- | --- | --- | --- | --- | --- | --- | --- | --- | --- | --- | --- | --- | --- | --- |
| CCN(CC)CN1C(=O)/C(=N/NC(N)=S)c2ccccc21 | < 4.70 | < 4.70 | < 4.00 | < 4.00 | > 100 µM | 11 mm | < 4.00 | < 4.00 | < 4.00 | 11 mm | < 4.00 | 11 mm | 73.8 µM | 11 mm | < 4.00 | < 4.00 | 38.2% | 3.92 | < 4.00 | < 4.00 | pEC50 (Influenza B virus): < 4.70; zone of inhibition at 50 µg/mL (Bacillus subtilis): 11 mm; pEC50 [11]: < 4.00; MCC [12]: > 100 µM; pEC50 (Punta Toro virus): < 4.00; pEC50 (Felid alphaherpesvirus 1): < 4.70; CC50 (MDCK): 85.8 µM; MCC [13]: 100 µM; TIME [14]: 0.0357 h; zone of inhibition at 50 µg/mL (Salmonella typhi): 11 mm; zone of inhibition at 50 µg/mL (Staphylococcus aureus): 11 mm; pEC50 (Coxsackievirus B4 [15]): < 4.00; zone of inhibition at 50 µg/mL (Klebsiella pneumoniae): 11 mm; CC50 (HeLa): > 100 µM; MCC [16]: > 100 µM; pEC50 (Influenza A virus): < 4.70; pIC50 (CCRF-CEM): 3.79 |
| CCN(CC)CN1C(=O)/C(=N/NC(=S)Nc2ccc(C)cc2)c2cc(Cl)ccc21 | < 5.40 | < 6.10 | < 4.70 | < 5.40 | ≥ 4 µM | 11 mm | < 4.70 | < 4.70 | < 4.70 | 11 mm | < 5.40 | 11 mm | 17.5 µM | 21 mm | < 5.40 | < 4.70 | 34.1% | 5.02 | < 5.40 | < 5.40 | pEC50 (Influenza B virus): < 6.10; zone of inhibition at 50 µg/mL (Bacillus subtilis): 11 mm; pEC50 [11]: < 5.40; MCC [12]: 100 µM; pEC50 (Punta Toro virus): < 5.40; pEC50 (Felid alphaherpesvirus 1): < 5.40; CC50 (MDCK): 11.3 µM; MCC [13]: 4 µM; TIME [14]: 0.0335 h; zone of inhibition at 50 µg/mL (Salmonella typhi): 11 mm; zone of inhibition at 50 µg/mL (Staphylococcus aureus): 11 mm; pEC50 (Coxsackievirus B4 [15]): < 5.40; zone of inhibition at 50 µg/mL (Klebsiella pneumoniae): 11 mm; CC50 (HeLa): > 100 µM; MCC [16]: ≥ 4 µM; pEC50 (Influenza A virus): < 6.10; pIC50 (CCRF-CEM): 5.34 |
| CCN(CC)CN1C(=O)/C(=N/NC(=S)Nc2ccc(Cl)cc2)c2ccccc21 | < 6.10 | < 6.80 | < 4.70 | < 5.40 | 20 µM | 11 mm | 4.82 | ≤ 4.70 | ≤ 4.70 | 11 mm | < 5.40 | 11 mm | 4 µM | 21 mm | < 5.40 | 4.82 | 38.7% | 4.96 | < 5.40 | < 5.40 | pEC50 (Influenza B virus): < 6.80; zone of inhibition at 50 µg/mL (Bacillus subtilis): 21 mm; pEC50 [11]: < 5.40; MCC [12]: 100 µM; pEC50 (Punta Toro virus): < 5.40; pEC50 (Felid alphaherpesvirus 1): < 6.10; CC50 (MDCK): 0.4 µM; MCC [13]: 0.8 µM; TIME [14]: 0.036 h; zone of inhibition at 50 µg/mL (Salmonella typhi): 11 mm; zone of inhibition at 50 µg/mL (Staphylococcus aureus): 11 mm; pEC50 (Coxsackievirus B4 [15]): < 5.40; zone of inhibition at 50 µg/mL (Klebsiella pneumoniae): 11 mm; CC50 (HeLa): 9.8 µM; MCC [16]: ≥ 4 µM; pEC50 (Influenza A virus): < 6.80; pIC50 (CCRF-CEM): 5.00 |
